Source: ChEMBL document CHEMBL1158537, “Antibacterial activities of aminoglycoside antibiotics-derived cationic amphiphiles. Polyol-modified neomycin B-, kanamycin A-, amikacin-, and neamine-based amphiphiles with potent broad spectrum antibacterial activity” (2010)
≈ marks a conversion by molar mass, not a printed value.

Key:
[1] = system: Escherichia coli; test: Antibacterial activity against gentamicin-resistant Escherichia coli ATCC 6174 after 24 hrs by macrobroth dilution method; assay type: functional
In short: (§1)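 Reference strains from the American Type Culture Collection were tested by broth macrodilution following CLSI methodology. The read-out was the minimum inhibitory concentration, reported in μg/mL. The same method was used for the Gram-positive and Gram-negative organisms.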

[2] = system: Escherichia coli; test: Antibacterial activity against Escherichia coli CAN-ICU 63074 after 24 hrs by macrobroth dilution method; assay type: functional
In short: (§2)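 Broth macrodilution was run following CLSI methodology against ATCC reference strains and clinical isolates from the Canadian Intensive Care Unit (CAN-ICU) study, with Gram-positive and Gram-negative organisms tested. The value is the minimum inhibitory concentration, reported in μg/mL.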

[3] = system: Acinetobacter baumannii; test: Antibacterial activity against Acinetobacter baumannii CAN-ICU 63169 after 24 hrs by macrobroth dilution method; assay type: functional; in short: as §2
[4] = system: Streptococcus pneumoniae; test: Antibacterial activity against Streptococcus pneumoniae ATCC 49619 after 24 hrs by macrobroth dilution method; assay type: functional; in short: as §2
[5] = system: Stenotrophomonas maltophilia; test: Antibacterial activity against Stenotrophomonas maltophilia CAN-ICU 62585 after 24 hrs by macrobroth dilution method; assay type: functional; in short: as §2
[6] = system: Staphylococcus epidermidis; test: Antibacterial activity against Staphylococcus epidermidis […] after 24 hrs by macrobroth dilution method; assay type: functional; in short: as §2
[7] = system: Escherichia coli; test: Antibacterial activity against Escherichia coli ATCC 25922 after 24 hrs by macrobroth dilution method; assay type: functional; in short: as §1
[8] = system: Staphylococcus aureus; test: Antibacterial activity against methicillin-resistant Staphylococcus aureus ATCC 33592 after 24 hrs by macrobroth dilution method; assay type: functional; in short: as §1
[9] = system: Staphylococcus aureus; test: Antibacterial activity against Staphylococcus aureus ATCC 29213 after 24 hrs by macrobroth dilution method; assay type: functional; in short: as §1
[10] = system: Staphylococcus epidermidis; test: Antibacterial activity against methicillin-resistant Staphylococcus epidermidis ATCC 14990 after 24 hrs by macrobroth dilution method; assay type: functional
[11] = system: Pseudomonas aeruginosa; test: Antibacterial activity against Pseudomonas aeruginosa CAN-ICU 62308 after 24 hrs by macrobroth dilution method; assay type: functional; in short: as §2
[12] = system: Pseudomonas aeruginosa; test: Antibacterial activity against Pseudomonas aeruginosa ATCC 27853 after 24 hrs by macrobroth dilution method; assay type: functional; in short: as §2
[13] = system: Klebsiella pneumoniae; test: Antibacterial activity against Klebsiella pneumoniae ATCC 13883 after 24 hrs by macrobroth dilution method; conditions: ATCC 13883, 24 h

Row | Molecule | MIC ([1]; ATCC 6174, 24 h) | MIC ([2]; CAN-ICU 63074, 24 h) | MIC ([3]; CAN-ICU 63169, 24 h) | MIC ([4]; ATCC 49619, 24 h) | MIC ([5]; CAN-ICU 62585, 24 h) | MIC [6] | MIC ([7]; ATCC 25922, 24 h) | MIC ([8]; ATCC 33592, 24 h) | MIC ([9]; ATCC 29213, 24 h) | MIC ([10]; ATCC 14990, 24 h) | MIC ([11]; CAN-ICU 62308, 24 h) | MIC ([12]; ATCC 27853, 24 h) | MIC [13] | other results
1 | NCC[C@H](OC(=O)Nc1ccccc1)C(=O)N[C@@H]1C[C@H](N)[C@@H](C[C@H]2O[C@H](CN)[C@@H](OC(=O)Nc3ccccc3)[C@H](OC(=O)Nc3ccccc3)[C@H]2OC(=O)Nc2ccccc2)[C@H](OC(=O)Nc2ccccc2)[C@H]1O[C@H]1O[C@H](COC(=O)Nc2ccccc2)[C@@H](OC(=O)Nc2ccccc2)[C@H](N)[C@H]1OC(=O)Cc1ccccc1.O=C(O)C(F)(F)F | 256 mg/L | 256 mg/L | 256 mg/L | 32 mg/L | 128 mg/L | 2 mg/L | 256 mg/L | 16 mg/L | 8 mg/L | 2 mg/L | 256 mg/L | > 256 mg/L | 256 mg/L | –
2 | NC[C@H]1OC(O[C@H]2[C@H](OCc3ccccc3)[C@@H](O[C@H]3O[C@H](COCc4ccccc4)[C@@H](OCc4ccccc4)[C@H](N)[C@H]3OCc3ccccc3)[C@H](N)C[C@@H]2N)[C@H](OCc2ccccc2)[C@@H](OCc2ccccc2)[C@@H]1OCc1ccccc1.O=C(O)C(F)(F)F (stereo not given in full) | 32 mg/L | 16 mg/L | > 64 mg/L | 32 mg/L | > 64 mg/L | 4 mg/L | 32 mg/L | 8 mg/L | 8 mg/L | 8 mg/L | > 64 mg/L | > 64 mg/L | > 64 mg/L | –
3 | NCC[C@H](O)C(=O)N[C@@H]1C[C@H](N)[C@@H](O[C@H]2O[C@H](CN)[C@@H](O)[C@H](O)[C@H]2O)[C@H](O)[C@H]1O[C@H]1O[C@H](CO)[C@@H](O)[C@H](N)[C@H]1O [AMIKACIN] | 2 mg/L (≈ 3.42 µM) | 32 mg/L (≈ 54.6 µM) | 128 mg/L (≈ 219 µM) | 8 mg/L (≈ 13.7 µM) | > 512 mg/L | 1 mg/L (≈ 1.71 µM) | 4 mg/L (≈ 6.83 µM) | 8 mg/L (≈ 13.7 µM) | 4 mg/L (≈ 6.83 µM) | 2 mg/L (≈ 3.42 µM) | 128 mg/L (≈ 219 µM) | 4 mg/L (≈ 6.83 µM) | 0.5 mg/L (≈ 0.854 µM) | –
4 | NC[C@@H]1O[C@@H](O[C@H]2[C@H](O)[C@@H](O[C@H]3O[C@H](CO)[C@@H](O)[C@H](N)[C@H]3O)[C@H](N)C[C@@H]2N)[C@@H](O)[C@H](O)[C@H]1O [KANAMYCIN A] | 16 mg/L (≈ 33 µM) | 32 mg/L (≈ 66 µM) | 32 mg/L (≈ 66 µM) | 8 mg/L (≈ 16.5 µM) | > 512 mg/L | 2 mg/L (≈ 4.13 µM) | 8 mg/L (≈ 16.5 µM) | > 512 mg/L | 4 mg/L (≈ 8.26 µM) | 128 mg/L (≈ 264 µM) | > 512 mg/L | > 512 mg/L | 1 mg/L (≈ 2.06 µM) | –
5 | NC[C@H]1O[C@H](O[C@H]2[C@H](OC(=O)Nc3ccccc3)[C@@H](O[C@H]3O[C@H](COC(=O)Nc4ccccc4)[C@@H](OC(=O)Nc4ccccc4)[C@H](N)[C@H]3OC(=O)Nc3ccccc3)[C@H](N)C[C@@H]2N)[C@H](OC(=O)Nc2ccccc2)[C@@H](OC(=O)Nc2ccccc2)[C@@H]1OC(=O)Nc1ccccc1.O=C(O)C(F)(F)F | > 256 mg/L | > 256 mg/L | > 256 mg/L | 64 mg/L | > 256 mg/L | 4 mg/L | > 256 mg/L | 32 mg/L | 32 mg/L | 8 mg/L | > 256 mg/L | > 256 mg/L | > 256 mg/L | –
6 | NC[C@@H]1O[C@H](O[C@H]2[C@@H](OC(=O)Nc3ccc(Cl)cc3)[C@H](O[C@@H]3[C@@H](OC(=O)Nc4ccc(Cl)cc4)[C@H](N)C[C@H](N)[C@H]3O[C@H]3O[C@H](CN)[C@@H](OC(=O)Nc4ccc(Cl)cc4)[C@H](OC(=O)Nc4ccc(Cl)cc4)[C@H]3N)O[C@@H]2COC(=O)Nc2ccc(Cl)cc2)[C@H](N)[C@@H](OC(=O)Nc2ccc(Cl)cc2)[C@@H]1OC(=O)Nc1ccc(Cl)cc1.O=C(O)C(F)(F)F | > 256 mg/L | 256 mg/L | > 256 mg/L | 128 mg/L | 128 mg/L | 16 mg/L | > 256 mg/L | 64 mg/L | 64 mg/L | 32 mg/L | 256 mg/L | > 256 mg/L | 256 mg/L | –
7 | NC[C@@H]1O[C@H](O[C@H]2[C@@H](O)[C@H](O[C@@H]3[C@@H](O)[C@H](N)C[C@H](N)[C@H]3O[C@H]3O[C@H](CN)[C@@H](O)[C@H](O)[C@H]3N)O[C@@H]2CO)[C@H](N)[C@@H](O)[C@@H]1O [FRAMYCETIN] | 8 mg/L (≈ 13 µM) | – | 64 mg/L (≈ 104 µM) | 32 mg/L (≈ 52.1 µM) | > 512 mg/L | 0.25 mg/L (≈ 0.407 µM) | 4 mg/L (≈ 6.51 µM) | 256 mg/L (≈ 416 µM) | 1 mg/L (≈ 1.63 µM) | 0.5 mg/L (≈ 0.813 µM) | 512 mg/L (≈ 833 µM) | 512 mg/L (≈ 833 µM) | 1 mg/L (≈ 1.63 µM) | –
8 | NC[C@@H]1O[C@H](O[C@H]2[C@@H](OCc3ccccc3)[C@H](O[C@@H]3[C@@H](OCc4ccccc4)[C@H](N)C[C@H](N)[C@H]3O[C@H]3O[C@H](CN)[C@@H](OCc4ccccc4)[C@H](OCc4ccccc4)[C@H]3N)O[C@@H]2COCc2ccccc2)[C@H](N)[C@@H](OCc2ccccc2)[C@@H]1OCc1ccccc1.O=C(O)C(F)(F)F | 16 mg/L | 4 mg/L | 16 mg/L | 16 mg/L | 8 mg/L | 2 mg/L | 8 mg/L | 4 mg/L | 4 mg/L | 2 mg/L | 64 mg/L | 32 mg/L | 8 mg/L | –
9 | COC[C@H]1O[C@H](O[C@@H]2[C@@H](OC)[C@H](OC3O[C@H](CN)[C@@H](OC)[C@H](OC)[C@H]3OC)[C@@H](N)C[C@H]2N)[C@H](OC)[C@@H](N)[C@@H]1OC.O=C(O)C(F)(F)F (stereo not given in full) | > 256 mg/L | > 256 mg/L | > 256 mg/L | > 256 mg/L | > 256 mg/L | 256 mg/L | > 256 mg/L | > 256 mg/L | > 256 mg/L | > 256 mg/L | > 256 mg/L | > 256 mg/L | > 256 mg/L | –
10 | NC[C@@H]1O[C@H](O[C@H]2[C@@H](OCc3ccc(Cl)cc3)[C@H](O[C@@H]3[C@@H](OCc4ccc(Cl)cc4)[C@H](N)C[C@H](N)[C@H]3O[C@H]3O[C@H](CN)[C@@H](OCc4ccc(Cl)cc4)[C@H](OCc4ccc(Cl)cc4)[C@H]3N)O[C@@H]2COCc2ccc(Cl)cc2)[C@H](N)[C@@H](OCc2ccc(Cl)cc2)[C@@H]1OCc1ccc(Cl)cc1.O=C(O)C(F)(F)F | > 128 mg/L | 64 mg/L | > 128 mg/L | 128 mg/L | > 128 mg/L | 32 mg/L | 128 mg/L | 64 mg/L | 64 mg/L | 64 mg/L | > 128 mg/L | > 128 mg/L | 128 mg/L | –
11 | GENTAMICIN | – | – | – | – | – | 0.25 mg/L | – | – | – | – | – | – | – | MIC [1]: 128 mg/L; MIC [2]: 8 mg/L; MIC [3]: 128 mg/L; MIC [4]: 4 mg/L; MIC [5]: > 512 mg/L; MIC [7]: 1 mg/L; MIC [8]: 2 mg/L; MIC [9]: 1 mg/L; MIC [10]: 32 mg/L; MIC [11]: 128 mg/L; MIC [12]: 8 mg/L
12 | NC[C@H]1O[C@H](O[C@H]2[C@H](OC(=O)Nc3ccccc3)[C@@H](OC(=O)Nc3ccccc3)[C@H](N)C[C@@H]2N)[C@H](N)[C@@H](OC(=O)Nc2ccccc2)[C@@H]1OC(=O)Nc1ccccc1.O=C(O)C(F)(F)F | 32 mg/L | 32 mg/L | 256 mg/L | > 256 mg/L | 64 mg/L | 8 mg/L | 32 mg/L | 16 mg/L | 16 mg/L | 8 mg/L | 128 mg/L | 128 mg/L | 64 mg/L | –
13 | CC(C)(C)c1ccc(COC[C@H]2O[C@@H](O[C@@H]3[C@@H](OCc4ccc(C(C)(C)C)cc4)[C@H](N)C[C@H](N)[C@H]3O[C@H]3O[C@H](CN)[C@@H](OCc4ccc(C(C)(C)C)cc4)[C@H](OCc4ccc(C(C)(C)C)cc4)[C@H]3N)[C@H](OCc3ccc(C(C)(C)C)cc3)[C@@H]2O[C@H]2O[C@@H](CN)[C@@H](OCc3ccc(C(C)(C)C)cc3)[C@H](OCc3ccc(C(C)(C)C)cc3)[C@H]2N)cc1.O=C(O)C(F)(F)F | 128 mg/L | 128 mg/L | > 128 mg/L | 256 mg/L | > 128 mg/L | 64 mg/L | 128 mg/L | 128 mg/L | 128 mg/L | 64 mg/L | 128 mg/L | 256 mg/L | > 128 mg/L | –
14 | NC[C@@H]1O[C@H](O[C@H]2[C@@H](OC(=O)Nc3ccccc3)[C@H](O[C@@H]3[C@@H](OC(=O)Nc4ccccc4)[C@H](N)C[C@H](N)[C@H]3O[C@H]3O[C@H](CN)[C@@H](OC(=O)Nc4ccccc4)[C@H](OC(=O)Nc4ccccc4)[C@H]3N)O[C@@H]2COC(=O)Nc2ccccc2)[C@H](N)[C@@H](OC(=O)Nc2ccccc2)[C@@H]1OC(=O)Nc1ccccc1.O=C(O)C(F)(F)F | 16 mg/L | 16 mg/L | 32 mg/L | 16 mg/L | 4 mg/L | 0.5 mg/L | 32 mg/L | 1 mg/L | 1 mg/L | 0.5 mg/L | 128 mg/L | 256 mg/L | 256 mg/L | –
